Assay results: ChEMBL document CHEMBL5678799 (Biochem J, 2009)
Activity calls are given as the source filed them. The rule behind the calls is not given here.

Key:
mTORC2 (Homo sapiens) = mTORC2 (Homo sapiens) (UniProt P42345+Q6R327+Q9BVC4+Q9BPZ7); details: HEK293, dose 30-1000 nM, time 30.0 min
[1] = target: Serine/threonine-protein kinase pim-1 (Homo sapiens) (UniProt P11309); test: Inhibition of recombinant human N-terminal His6-tagged PIM1 (2 to 313 residues) expressed in baculovirus infected Sf21 cells assessed as remaining activity at 10 uM using RSRHSSYPAGT as substrate incubated for 30 mins in presence of [gamma-33P]ATP by filter binding method relative to control
In short: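 Incubations ran robotically for 30 min at room temperature (21 °C) under linear conditions. Results are percent activity remaining versus controls without compound, as the mean of triplicates ± S.D.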

[2] = target: Ribosomal protein S6 kinase alpha-5 (Homo sapiens) (UniProt O75582); test: Inhibition of recombinant human His6-tagged MSK1 (2 to 802 residues) expressed in baculovirus infected Sf21 cells assessed as remaining activity at 10 uM using GRPRTSSFAEGKK as substrate incubated for 30 mins in presence of [gamma-33P]ATP by filter binding method relative to control
In short: (§1)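 Robotic radiometric panel assay, 30 min at room temperature (21 °C), with 10 mM magnesium acetate. […] Compound at 1 or 10 µM. Residual activity expressed relative to compound-free control; triplicate average ± S.D.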

[3] = target: Serine/threonine-protein kinase Nek6 (Homo sapiens) (UniProt Q9HC98); test: Inhibition of recombinant human His6-tagged NEK6 (8 to 313 residues) expressed in baculovirus infected Sf21 cells assessed as remaining activity at 10 uM using FLAKSFGSPNRAYKK as substrate incubated for 30 mins in presence of [gamma-33P]ATP by filter binding method relative to control
In short: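 Run robotically for 30 min at 21 °C under linear conditions. Compound at 1 or 10 µM. Percentage activity remaining versus control without compound, triplicate mean ± S.D.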

MEF [4] = test: Inhibition of mTORC2 in serum starved MEF cells assessed as reduction IGF1-stimulated AKT phosphorylation at Thr308 residue at 100 to 1000 nM incubated for 20 mins by immunoblot analysis; type: cell-based; details: Mus musculus, dose 100-1000 nM
In short: (§2)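 Serum withdrawn 16 h. Inhibitor or vehicle given 30 min before stimulation with 50 ng/ml IGF-1 for 20 min. Lysed in Tris lysis buffer and immunoblotted for Akt Thr308 phosphorylation with ECL detection. Applies to HEK-293 and to wild-type, Rictor, Sin1 or mLST8 knockout MEFs. Three independent experiments.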

[5] = target: Ephrin type-B receptor 3 (Homo sapiens) (UniProt P54753); test: Inhibition of recombinant human N-terminal His6-tagged EPHB3 (561 to 998 residues) expressed in Escherichia coli assessed as remaining activity at 1 uM using Poly(Glu, Tyr) as substrate incubated for 30 mins in presence of [gamma-33P]ATP by filter binding method relative to control
In short: (§3)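 Panel assays were run for 30 min at 21 °C, within the linear range for time and enzyme. […] Results are percent activity remaining relative to compound-free control, averaged from triplicate ± S.D.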

MEF [6] = test: Inhibition of mTORC2 in serum starved sin1 knockout MEF cells assessed as reduction IGF1-stimulated AKT phosphorylation at Thr308 residue at 100 to 1000 nM incubated for 20 mins by immunoblot analysis; type: cell-based; details: Mus musculus, dose 100-1000 nM
In short: as §2

[7] = target: Vascular endothelial growth factor receptor 1 (Homo sapiens) (UniProt P17948); test: Inhibition of recombinant human N-terminal GST-tagged VEGFR1 (784 to 1338 residues) expressed in baculovirus infected Sf21 cells assessed as remaining activity at 10 uM using KKKSPGEYVNIEFG as substrate incubated for 30 mins in presence of [gamma-33P]ATP by filter binding assay relative to control
In short: as §3

[8] = target: Fibroblast growth factor receptor 1 (Homo sapiens) (UniProt P11362); test: Inhibition of recombinant human N-terminal His6-tagged FGFR1 (400 to 820 residues) expressed in baculovirus infected Sf21 cells assessed as remaining activity at 10 uM using Poly(Glu,Tyr) as substrate incubated for 30 mins in presence of [gamma-33P]ATP by filter binding method relative to control
In short: as §3

[9] = target: cAMP-dependent protein kinase catalytic subunit alpha (Homo sapiens) (UniProt P17612); test: Inhibition of recombinant human N-terminal GST-tagged PKAalpha (2 to 351 residues) expressed in Escherichia coli assessed as remaining activity at 10 uM using Kemptide as substrate incubated for 30 mins in presence of [gamma-33P]ATP by filter binding method relative to control
In short: as §3

[10] = target: Dual specificity mitogen-activated protein kinase kinase 1 (Homo sapiens) (UniProt Q02750); test: Inhibition of recombinant human MKK1 (2 to 393 residues) expressed in Escherichia coli assessed as remaining activity at 1 uM using MBP as substrate incubated for 30 mins in presence of [gamma-33P]ATP by filter binding method relative to control
In short: (§4)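 Kinase panel run robotically at 21 °C for 30 min, linear in time and enzyme. […] Compound tested at 1 or 10 µM. Activity given as percentage of incubations without compound, mean of triplicates ± S.D.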

[11] = target: MAP/microtubule affinity-regulating kinase 3 (Homo sapiens) (UniProt P27448); test: Inhibition of recombinant human N-terminal His6-tagged MARK3 (2 to 729 residues) expressed in baculovirus infected Sf21 cells assessed as remaining activity at 1 uM using CHKtide as substrate incubated for 30 mins in presence of [gamma-33P]ATP by filter binding method relative to control
mTORC1 (Homo sapiens) = mTORC1 (Homo sapiens) (UniProt P42345+Q8N122+Q9BVC4); details: HEK293, dose 30.0 nM, time 30.0 min
[12] = target: Dual specificity mitogen-activated protein kinase kinase 1 (Homo sapiens) (UniProt Q02750); test: Inhibition of recombinant human MKK1 (2 to 393 residues) expressed in Escherichia coli assessed as remaining activity at 10 uM using MBP as substrate incubated for 30 mins in presence of [gamma-33P]ATP by filter binding method relative to control
In short: as §4

MEF [13] = test: Induction of cell cycle arrest in MEF cells assessed as accumulation at G1 phase at 3 uM incubated for 1 to 3 days by propidium iodide staining based flow cytometric analysis (reference value: 21.4 +/- 1.7%); type: toxicity; details: mouse, time 1-3 day
[14] = target: Serine/threonine-protein kinase Chk1 (Homo sapiens) (UniProt O14757); test: Inhibition of recombinant human N-terminal GST-tagged CHK1 (1 to 476 residues) expressed in baculovirus infected Sf21 cells assessed as remaining activity at 1 uM using CHKtide as substrate incubated for 30 mins in presence of [gamma-33P]ATP by filter binding method relative to control
In short: as §1

[15] = target: Aurora kinase B (Homo sapiens) (UniProt Q96GD4); test: Inhibition of recombinant human N-terminal His6-tagged Aurora B (1 to 344 residues) expressed in Escherichia coli assessed as remaining activity at 10 uM using LRRLSLGLRRLSLGLRRLSLGLRRLSLG as substrate incubated for 30 mins in presence of [gamma-33P]ATP by filter binding method relative to control

## COc1ccc(-c2ccc3c(N4CCOCC4)nc(N4C[C@@H](C)O[C@@H](C)C4)nc3n2)cc1CO [Ku-0063794]
mTORC2 (Homo sapiens)
  inhibition: Active
[1]
  Activity: 98%
[2]
  Activity: 117%
[3]
  Activity: 83%
MEF [4]
  inhibition: Active
[5]
  Activity: 100%
MEF [6]
  inhibition: Active
[7]
  Activity: 92%
[8]
  Activity: 87%
[9]
  Activity: 85%
[10]
  Activity: 96%
[11]
  Activity: 93%
mTORC1 (Homo sapiens)
  inhibition: 50%
[12]
  Activity: 43%
MEF [13]
  Activity: 42.4%
[14]
  Activity: 87%
[15]
  Activity: 86%
